Results collected from several papers.
Protocols differ between the studies behind these lines. ≈ marks a conversion by molar mass, not a printed value.
Organism: Candida albicans

| Structure (SMILES) | assay | system | setting | endpoint | value |
| --- | --- | --- | --- | --- | --- |
| CC(=O)ON=C1C=CC(=C(C#N)c2ccccc2)C=C1 | microbial killing, broth dilution | ATCC10231 | 48 h | MFC | 4 µg/mL (≈ 15.1 µM) |
| Cc1cccc2c(=O)n(-c3ccccc3)c(SCC(=O)NN=Cc3ccc(OS(C)(=O)=O)cc3)nc12 | microbial growth, well diffusion |  | 20 µg/mL | inhibition zone | 4 mm |
| Cc1ccc(N=Nc2c(N)nn3c(-c4ccco4)cc(-c4ccc(OCc5ccccc5)cc4)nc23)cc1 | microbial killing, broth dilution | ATCC10231 |  | MFC | 125 µg/mL (≈ 250 µM) |
| COc1ccc(C=NNC(=O)CSc2nc3c(C)cccc3c(=O)n2-c2ccccc2)cc1OS(C)(=O)=O | microbial growth, well diffusion |  | 20 µg/mL | inhibition zone | 4 mm |
| C[C@@H]1[C@H](O)[C@@H](C)/C=C/C=C/C=C/C=C/C=C/C=C/C=C/[C@H](O[C@@H]2O[C@H](C)[C@@H](O)[C@H](N)[C@@H]2O)C[C@@H]2O[C@](O)(C[C@@H](O)C[C@@H](O)[C@H](O)CC[C@@H](O)C[C@@H](O)CC(=O)O[C@H]1C)C[C@H](O)[C@H]2C(=O)O | microbial growth, broth dilution | CGMCC2 | 48 h | MIC | < 0.25 µM |
| COc1ccc(N=Nc2c(N)nn3c(-c4ccc(C)cc4)cc(-c4ccc(OCc5ccccc5)cc4)nc23)cc1 | microbial killing, broth dilution | ATCC10231 |  | MFC | 125 µg/mL (≈ 231 µM) |
| CC(=O)N1CCN(c2ccc(OCC3COC(Cn4ccnc4)(c4ccc(Cl)cc4Cl)O3)cc2)CC1 (stereo not shown) | microbial growth, broth dilution | 56452 | 48 h | MIC | 2 µM (≈ 1.06 µg/mL) |
| CCCS(=O)(=O)Oc1ccc(C=NNC(=O)CSc2nc3c(C)cccc3c(=O)n2-c2ccccc2)cc1OC | microbial growth, well diffusion |  | 20 µg/mL | inhibition zone | 4 mm |
| COc1ccc(N=Nc2c(N)nn3c(-c4ccc(Cl)cc4Cl)cc(-c4ccc(OCc5ccccc5)cc4)nc23)cc1 | microbial killing, broth dilution | ATCC10231 |  | MFC | 250 µg/mL (≈ 420 µM) |
| C#CCOC(=O)ON=C1C=CC(=C(C#N)c2ccccc2)C=C1 | microbial killing, broth dilution | ATCC10231 | 48 h | MFC | 8 µg/mL (≈ 26.3 µM) |
| CCS(=O)(=O)Oc1cc(C=NNC(=O)CSc2nc3c(C)cccc3c(=O)n2-c2ccccc2)ccc1OC | microbial growth, well diffusion |  | 20 µg/mL | inhibition zone | 4 mm |
| CC(=O)N1CCN(c2ccc(OCC3COC(Cn4ccnc4)(c4ccc(Cl)cc4Cl)O3)cc2)CC1 (stereo not shown) | microbial growth, well diffusion | MTCC227 | 1000 µg/mL, 18 h | inhibition zone | 24 mm |
| OC(Cn1cncn1)(Cn1cncn1)c1ccc(F)cc1F | microbial growth |  |  | IC50 | 1 µg/mL (≈ 3.27 µM) |
| CS(=O)(=O)Oc1ccc(C=NNC(=O)CSc2nc3ccc(Cl)cc3c(=O)n2-c2ccccc2)cc1 | microbial growth, well diffusion |  | 20 µg/mL | inhibition zone | 2 mm |
| N#CC(=C1C=CC(=NOC(=O)c2ccccc2)C=C1)c1ccccc1 | microbial killing, broth dilution | ATCC10231 | 48 h | MFC | 256 µg/mL (≈ 784 µM) |
| Cc1ccc(N=Nc2c(N)nn3c(-c4ccc(Cl)cc4Cl)cc(-c4ccc(OCc5ccccc5)cc4)nc23)cc1 | microbial killing, broth dilution | ATCC10231 |  | MFC | 62.5 µg/mL (≈ 108 µM) |
| OC(Cn1cncn1)(Cn1cncn1)c1ccc(F)cc1F | microbial growth, broth dilution | 58288 | 48 h | MIC | 8 µM (≈ 2.45 µg/mL) |
| Nc1nn2c(-c3ccco3)cc(-c3ccc(OCc4ccccc4)cc3)nc2c1N=Nc1ccc(F)cc1 | microbial killing, broth dilution | ATCC10231 |  | MFC | 500 µg/mL (≈ 991 µM) |
| Nc1ccc(S(=O)(=O)Nc2ncccn2)cc1 | microbial growth, well diffusion |  | 20 µg/mL | inhibition zone | 3 mm |
